Results published in ChEMBL document CHEMBL4017499, “The Discovery of Novel Antimalarial Aminoxadiazoles as a Promising Nonendoperoxide Scaffold” (J Med Chem, 2017).
In brackets after ≈: the same amount, converted by molar mass. Activity calls are given as the source filed them. No cut-off for these calls is given here.

How the values were obtained:
Plasmodium falciparum [1] = experiment: Antiplasmodial activity against Plasmodium falciparum 3D7A infected in red blood cells preincubated for 24 hrs followed by [3H]-hypoxanthine addition measured after 24 hrs by scintillation counting; assay type: functional, cell-based
In short: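 Whole-cell growth assay on sensitive P. falciparum strain 3D7A by [3H]hypoxanthine incorporation; two or three independent biological replicates per value.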

Liver = experiment: Intrinsic clearance in human liver microsomes at 0.5 uM up to 45 mins in presence of NADPH by HPLC-MS/MS analysis; assay type: ADME, microsome; details: 0.75 h
Plasmodium falciparum [2] = experiment: Antimalarial activity against Plasmodium falciparum 3D7 0087/N9 infected in po dosed mouse assessed as average daily exposure in whole blood required to reduce parasitemia administered 3 days post infection dosed once a day for four consecutive days measured 7 days post dose; assay type: functional, organism-based
Mus musculus = experiment: (§1) Clearance in CD1 mouse at 1 mg/kg, iv measured up to 24 hrs post dose by LC-MS/MS analysis; assay type: ADME, organism-based; details: mouse, in vivo, 24 h
In short: (§2)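 Pharmacokinetics in mouse after a single intravenous dose of 1 mg/kg.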

[3] = Oral bioavailability in CD1 mouse at 10 mg/kg measured up to 24 hrs post dose by LC-MS/MS analysis; assay type: ADME, organism-based; details: in vivo
In short: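 Oral bioavailability in mouse after a single oral dose of 10 mg/kg.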

Plasmodium falciparum [4] = experiment: Antimalarial activity against Plasmodium falciparum 3D7 0087/N9 infected in po dosed SCID mouse assessed as reduction in parasitemia administered 3 days post infection dosed once a day for four consecutive days measured after 7 days; assay type: functional; details: 3D7 0087/N9, po
In short: (§3)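 SCID mice engrafted with human parasite P. falciparum Pf 3D70087/N9; oral dosing started 3 days after infection, once daily for four consecutive days; parasitemia compared with untreated controls.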

[5] = Lipophilicity, log D of compound at pH 7.4 by chromatographic method; assay type: physicochemical; details: buffer
[6] = Half life in CD1 mouse at 1 mg/kg, iv measured up to 24 hrs post dose by LC-MS/MS analysis; assay type: ADME, organism-based; details: in vivo; in short: as §2
[7] = Chemical stability in SGF media at pH 1.6 after 14 hrs; assay type: physicochemical; details: simulated gi fluid, pH 1.6, 14 h
In short: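 Stability in simulated gastric fluid at pH 1.6, held at 37 °C for up to 24 h; checked for degradation products.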

Plasma [8] = experiment: Drug metabolism in Swiss CD1 mouse assessed as 2-(3-(Pyridin-3-yl)-5-(trifluoromethyl)benzoyl)-N-(4-(pyrrolidin-1-ylmethyl)phenyl)hydrazinecarboxamide in plasma at 300 to 500 mg/kg, po by HPLC analysis; assay type: ADME, organism-based; details: in vivo
In short: (§4)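 Mice given high oral doses (250/300 and 500 mg/kg); plasma analysed by HPLC for parent compound and breakdown products, expressed as percentage levels.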

[9] = Solubility of the compound in fasted state stimulated intestinal fluid at pH 6.5 by HPLC analysis; assay type: physicochemical; details: fasted state simulated intestinal fluid
In short: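 Solubility measured in fasted state simulated intestinal fluid, pH 6.5.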

Plasmodium falciparum [10] = experiment: Antimalarial activity against Plasmodium falciparum 3D7 0087/N9 infected in SCID mouse assessed as reduction in parasitemia at 50 mg/kg, po administered 3 days post infection dosed once a day for four consecutive days measured 2 days; assay type: functional, organism-based; in short: as §3
Plasma [11] = experiment: Drug level in Swiss CD1 mouse plasma treated with 5-([3,4'-Bipyridin]-2'-yl)-N-(4-(pyrrolidin-1-ylmethyl)phenyl)-1,3,4-oxadiazol-2-amine at 500 mg/kg, po by HPLC analysis; assay type: ADME, organism-based; details: in vivo; in short: as §4
Plasmodium falciparum [12] = experiment: Ratio of IC50 for chloroquine/pyrimethamine-resistant Plasmodium falciparum V1/S infected in red blood cells to IC50 for wild type Plasmodium falciparum 3D7A infected in red blood cells; assay type: functional
[13] = Ratio of IC50 for Plasmodium falciparum HB3 infected in red blood cells to IC50 for wild type Plasmodium falciparum 3D7A infected in red blood cells; assay type: functional
[14] = Ratio of IC50 for chloroquine/pyrimethamine-resistant Plasmodium falciparum Dd2 infected in red blood cells to IC50 for wild type Plasmodium falciparum 3D7A infected in red blood cells; assay type: functional
Plasmodium falciparum [15] = experiment: Ratio of IC50 for pyrimethamine-resistant Plasmodium falciparum TC08 infected in red blood cells to IC50 for wild type Plasmodium falciparum 3D7A infected in red blood cells; assay type: functional
Plasmodium falciparum [16] = experiment: Ratio of IC50 for chloroquine-resistant Plasmodium falciparum T9/94 infected in red blood cells to IC50 for wild type Plasmodium falciparum 3D7A infected in red blood cells; assay type: functional
Plasmodium falciparum [17] = experiment: Ratio of IC50 for chloroquine/pyrimethamine/atovaquone-resistant Plasmodium falciparum Tm90C2B infected in red blood cells to IC50 for wild type Plasmodium falciparum 3D7A infected in red blood cells; assay type: functional
Plasmodium falciparum [18] = experiment: Ratio of IC50 for chloroquine/atovaquone/cycloguanil-resistant Plasmodium falciparum FCR3 infected in red blood cells to IC50 for wild type Plasmodium falciparum 3D7A infected in red blood cells; assay type: functional
Plasmodium falciparum [19] = experiment: Ratio of IC50 for chloroquine/pyrimethamine-resistant Plasmodium falciparum Tm90C2A infected in red blood cells to IC50 for wild type Plasmodium falciparum 3D7A infected in red blood cells; assay type: functional
[20] = Volume of distribution at steady state in CD1 mouse at 1 mg/kg, iv measured up to 24 hrs post dose by LC-MS/MS analysis; assay type: ADME, organism-based; details: in vivo, read-out: Vdss; in short: as §2
Plasmodium falciparum [21] = experiment: Antimalarial activity against Plasmodium falciparum 3D7 0087/N9 infected in SCID mouse assessed as reduction in parasitemia at 120 mg/kg, po administered 3 days post infection dosed once a day for four consecutive days relative to control; assay type: functional; set-up: scale not given: the % may be the effect or the level left; in short: as §3
[22] = Ratio of TC50 for human HepG2 to IC50 for antiplasmodial activity against Plasmodium falciparum 3D7A infected in red blood cells
In short: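 Denominator is the asexual P. falciparum 3D7A IC50 from a [3H]hypoxanthine incorporation assay, using two or three independent biological replicates. Numerator is the 50% toxicity value in HepG2 cells, expressed as Tox50/Pf 3D7 IC50.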

HepG2 = experiment: Cytotoxicity against human HepG2 cells at 25 uM; assay type: cell-based; details: hepg2, 25 µM
In short: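 HepG2 cells exposed to compound at 25 μM to assess mammalian cytotoxicity.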

[23] = as §1; assay type: ADME, organism-based; details: CD1, mouse, in vivo; in short: as §2
Plasma [24] = experiment: Drug level in Swiss CD1 mouse plasma treated with 5-(3-(Pyridin-3-yl)-5-(trifluoromethyl)phenyl)-N-(4-(pyrrolidin-1-ylmethyl)phenyl)-1,3,4-oxadiazol-2-amine at 500 mg/kg, po by HPLC analysis; assay type: ADME, organism-based; details: in vivo; in short: as §4

`CN(C)Cc1ccc(Nc2nnc(-c3cccc(-c4cccnc4)c3)o2)cc1` gave an IC50 (Plasmodium falciparum [1]) of 30 nM.

Compound `CN1CCc2ccc(Nc3nnc(-c4cc(-c5cccnc5)ccc4F)o3)cc2C1` has an IC50 (Plasmodium falciparum [1]) of 50 nM and an intrinsic clearance (Liver) of 2.9 mL/min/g.

With `FC(F)(F)c1cc(-c2cccnc2)cc(-c2nnc(Nc3ccc(CN4CCCC4)cc3)o2)c1` the IC50 (Plasmodium falciparum [1]) was 30 nM, the AUCED90 (Plasmodium falciparum [2]) was < 6.1 µg.hr/ml/day and the clearance (Mus musculus) was 19.5 mL/min/kg. For the same compound, the bioavailability [3] was 89%, the ED90 (Plasmodium falciparum [4]) was < 20 mg/kg and the chromatographic logD [5] was 3.3. The half-life [6] was 84 min, the Stability [7] was “Unstable” and the Drug metabolism (Plasma [8]) was “Metabolite_Detected”.

With `CN(C)Cc1ccc(Nc2nnc(-c3cc(-c4cccnc4)cc(C(F)(F)F)c3)o2)cc1` the IC50 (Plasmodium falciparum [1]) was 30 nM, the AUCED90 (Plasmodium falciparum [2]) was < 2.5 µg.hr/ml/day and the clearance (Mus musculus) was 76.9 mL/min/kg. For the same compound, the bioavailability [3] was 100%, the ED90 (Plasmodium falciparum [4]) was < 20 mg/kg and the solubility [9] was 57 µg/mL (≈ 130 µM). The Activity (Plasmodium falciparum [10]) was “Active”, the chromatographic logD [5] was 3.2 to 3.3 and the half-life [6] was 17.4 min.

For `CN1CCc2ccc(Nc3nnc(-c4cc(OC(F)(F)F)cc(-c5cccnc5)c4)o3)cc2C1`, the IC50 (Plasmodium falciparum [1]) was 220 nM and the intrinsic clearance (Liver) was < 0.5 mL/min/g.

For `O=C(NNC(=O)c1cc(-c2cccnc2)ccn1)Nc1ccc(CN2CCCC2)cc1`, the Drug metabolism (Plasma [11]) was “Metabolite_Detected”.

With `CN1CCc2ccc(Nc3nnc(-c4cccc(-c5cccnc5)n4)o3)cc2C1` the IC50 (Plasmodium falciparum [1]) was 1900 nM.

In the case of `CN1CCOc2ccc(Nc3nnc(-c4cccc(-c5cccnc5)c4)o3)cc2C1`, the “Ratio IC50” value (Plasmodium falciparum [12]) is reported as 1, the IC50 (Plasmodium falciparum [1]) is reported as 70 nM and the “Ratio IC50” value [13] is reported as 1. For the same compound, the “Ratio IC50” value [14] was 1, the “Ratio IC50” value (Plasmodium falciparum [15]) was 1 and the “Ratio IC50” value (Plasmodium falciparum [16]) was 1. For the same compound, the “Ratio IC50” value (Plasmodium falciparum [17]) was 1, the “Ratio IC50” value (Plasmodium falciparum [18]) was 1 and the “Ratio IC50” value (Plasmodium falciparum [19]) was 1. The Vd [20] was 2.6 L/kg, the bioavailability [3] was 26.6% and the Activity (Plasmodium falciparum [21]) was 81%. The intrinsic clearance (Liver) was 13.7 mL/min/g, the ED90 (Plasmodium falciparum [4]) was > 120 mg/kg and the Ratio [22] was >100. The Activity (HepG2) was “Non-Toxic”.

For `CN1CCCc2ccc(Nc3nnc(-c4cccc(-c5cccnc5)c4)o3)cc2C1`, the IC50 (Plasmodium falciparum [1]) was 660 nM and the intrinsic clearance (Liver) was 9.3 mL/min/g.

With `CN1CCc2ccc(Nc3nnc(-c4cc(-c5cccnc5)cc(C(F)(F)F)c4)o3)cc2C1` the “Ratio IC50” value (Plasmodium falciparum [12]) was 1, the IC50 (Plasmodium falciparum [1]) was 20 nM and the “Ratio IC50” value [13] was 1. The “Ratio IC50” value [14] was 1, the “Ratio IC50” value (Plasmodium falciparum [15]) was 1 and the “Ratio IC50” value (Plasmodium falciparum [16]) was 1. The “Ratio IC50” value (Plasmodium falciparum [17]) was 1, the “Ratio IC50” value (Plasmodium falciparum [18]) was 1 and the AUCED90 (Plasmodium falciparum [2]) was 2.2 µg.hr/ml/day. For the same compound, the “Ratio IC50” value (Plasmodium falciparum [19]) was 1, the clearance [23] was 42 to 43 mL/min/kg and the Vd [20] was 3.5 L/kg. The bioavailability [3] was 90%, the intrinsic clearance (Liver) was 0.9 mL/min/g and the ED90 (Plasmodium falciparum [4]) was 9.3 mg/kg. The solubility [9] was 1.2 µg/mL (≈ 2.66 µM).

`CN(C)Cc1ccc(Nc2nnc(-c3cc(-c4cccnc4)cc(C(F)(F)F)c3)o2)cn1` gave an IC50 (Plasmodium falciparum [1]) of 90 nM and a chromatographic logD [5] of 2.9.

Work on `CN1CCc2ccc(Nc3nnc(-c4cccc(-c5cccnc5)c4)o3)nc2C1` yielded an IC50 (Plasmodium falciparum [1]) of 130 nM.

Compound `CN1CCc2ccc(Nc3nnc(-c4ccnc(-c5cccnc5)c4)o3)cc2C1` has an IC50 (Plasmodium falciparum [1]) of 70 nM.

For `O=C(O)c1cc(-c2cccnc2)cc(C(F)(F)F)c1`, the Drug metabolism (Plasma [24]) was “Metabolite_Detected”.
